Activity calls are given as the source filed them.

The subject of data set [1] is Rattus norvegicus. The data set can be described thus: Anticonvulsant activity measured to prevent maximal electroshock seizure in rats when administered intraperitoneally. The class given is functional. To be noted: ip. A digest of the protocol: (§1)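 Male Sprague–Dawley rats (160–300 g) given compound ip as suspension in 0.5% methylcellulose (10 mL/kg), 30 min before electroshock; 150 mA via corneal electrodes for 0.2 s. Protection = abolition of hind-limb tonic extensor component. ED50 in mg/kg.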
A general note: The maximal electroshock test induces tonic seizures with an electrical stimulus.

Data set [2] deals with Rattus norvegicus. Description: (§2) Anticonvulsant activity was measured by the ability to prevent intraperitoneally. In kind it is functional. The method, boiled down:
(§3)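 Pentylenetetrazole (90 mg/kg ip) given after ip pretreatment with test agent as suspension in 0.5% methylcellulose; controls received diluent. Animals observed 15 min; protection = absence of clonic seizures. ED50 in mg/kg.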

The nature of data set [3]: Acute toxicity measured in mice when administered intraperitoneally. The class given is organism-based. To be noted: mus sp., in vivo, ip.
The test system of data set [4] is Mus musculus. Description: Neurological deficit (Loss of coordination) was measured in the mice using rotarod test when administered intraperitoneally. In kind it is functional. To be noted: ip. The method, boiled down: (§4)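 Mice dosed ip, then placed on rotarod turning at 11 rpm; failure to stay on for at least 1 min scored as loss of coordination. ED50 in mg/kg.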
In general terms: The rotarod test checks motor coordination on a turning rod.

The subject of data set [5] is Mus musculus. Description: Anticonvulsant activity was measured by the ability to prevent maximal electroshock seizure in mice when administered intraperitoneally. The settings on record: ip. The class given is functional. A digest of the protocol: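 Male ICR (Blue Spruce) mice, 19–22 g, dosed ip as suspension in 0.5% methylcellulose (10 mL/kg) 30 min prior to corneal electroshock, 50 mA for 0.2 s. Mice scored protected if hind-limb extensor phase was blocked; ED50 in mg/kg.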

For data set [6], the system named is Rattus norvegicus. The data set can be described thus: Peak time of anticonvulsant activity against MES was determined ip. In kind it is functional. The method, boiled down: (§5)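 Separate groups of rats dosed ip at approximate ED84 and challenged by maximal electroshock (150 mA, 0.2 s, corneal electrodes) at 0.5, 1, 2, 3 or >6 h after dosing; protection = hind-limb extensor blocked. Time of peak activity/duration in h.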

The nature of data set [7]: Acute toxicity of was measured in rat by ip administration of the compound. The class given is organism-based. The settings on record: in vivo.
In data set [8] the test system is Mus musculus. Described as §2. The class given is functional. To be noted: ip. A digest of the protocol: as §3
Data set [9] concerns Mus musculus. The data set can be described thus: Loss of righting reflex was measured in the mice when administered intraperitoneally. In kind it is functional. The settings on record: ip.
The test system of data set [10] is Mus musculus. Description: Neurological deficit was measured in the mice using rotarod test when administered intraperitoneally. The class given is functional. The settings on record: ip. The method, boiled down: as §4
Data set [11] concerns Mus musculus. Description: Anticonvulsant activity was measured by the ability to prevent matrazol induced threshold clonic seizures in mice when administered intraperitoneally. The class given is functional. The settings on record: ip. A digest of the protocol: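 Mice were pretreated intraperitoneally 30 min before pentylenetetrazole (90 mg/kg ip). Compounds were given as a 0.5% methylcellulose suspension at 10 mL/kg; controls received diluent. Animals were watched for 15 min and counted protected if clonic seizures were prevented. The ED50 is the dose protecting half the animals.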

In data set [12] the test system is Mus musculus. The data set can be described thus: Tolerance was tested in maximal electroshock seizures test in mice when administered intraperitoneally; Yes. In kind it is functional, organism-based.
Data set [13] is filed under the species Rattus norvegicus. The data set can be described thus: Peak time of anticonvulsant activity against MES was determined; 4-6. The class given is functional. The method, boiled down:
as §5

Data set [14] has as its system Rattus norvegicus. Description: Anticonvulsant activity was measured by the ability to prevent intraperitoneally; Inactive. In kind it is functional, organism-based. The method, boiled down: as §3
The nature of data set [15]: Acute toxicity of was measured in rat by po administration of the compound. The class given is organism-based. The settings on record: in vivo.
Data set [16] in a line: (§6) Acute toxicity of was measured in rat by ip administration when administered intraperitoneally. In kind it is organism-based. The settings on record: in vivo.
Data set [17] deals with Rattus norvegicus. The data set can be described thus: Acute toxicity of was measured in rat by po administration when administered intraperitoneally. To be noted: in vivo. In kind it is organism-based.
The species entered for data set [18] is Rattus norvegicus. The data set can be described thus: Peak time of anticonvulsant activity against MES was determined. In kind it is functional. A digest of the protocol:
as §5

Data set [19] can be described thus: as §6. In kind it is organism-based. To be noted: in vivo. The source holds these as a separate data set.
Data set [20] relates to Rattus norvegicus. Description: Anticonvulsant activity was measured by the ability to prevent maximal electroshock seizure in rat when administered intraperitoneally. In kind it is functional. To be noted: ip. The method, boiled down:
as §1

On to `O=C1NC(Cc2cccc(C(F)(F)F)c2)C(=O)N1CCBr` (centres undefined), for which the ED50 (usually the dose at which the effect has come halfway, by size or by number of responders) with Rattus norvegicus [1] is over 50 mg/kg.

Consider `COc1ccc(CC2NC(=O)NC2=O)cc1OC` (centres undefined), for which the ED50 was over 50 mg/kg in the data set on Rattus norvegicus [1] and over 200 mg/kg with Rattus norvegicus [2] (ip).

In the data set with Rattus norvegicus [1], `CC1(Cc2ccc3ccccc3c2)NC(=O)NC1=O` (centres undefined) came in with an ED50 of over 50 mg/kg.

In the case of `COc1ccc(OC)c(/C=C2/NC(=O)NC2=O)c1`, the LD50 (usually the dose at which mortality reaches 50%) in [3] was over 500 mg/kg. The ED50 with Rattus norvegicus [1] was over 50 mg/kg; in the data set with Rattus norvegicus [2] (ip) it was over 200 mg/kg.

Molecule `COc1ccc(OC)c(CC2NC(=O)NC2=O)c1` (centres undefined) gave an ED50 with Rattus norvegicus [1] of over 50 mg/kg.

In the case of `O=C1NC(=O)C(Cc2cccc(Br)c2)N1` (centres undefined), the ED50 in the data set on Rattus norvegicus [1] was over 50 mg/kg; in the data set with Rattus norvegicus [2] (ip) it was over 200 mg/kg.

`CN1C(=O)NC(Cc2cccc(C(F)(F)F)c2)C1=O` (centres undefined) showed an LD50 in data set [3] of 350 mg/kg. Moreover, the ED50 is over 50 mg/kg with Rattus norvegicus [1] and over 100 mg/kg in the data set on Rattus norvegicus [2] (ip).

`O=C1NC(=O)/C(=C\c2cccc(Cl)c2)N1`: the ED50 in the data set with Rattus norvegicus [1] was about 50 mg/kg; in the data set with Rattus norvegicus [2] (ip), over 200 mg/kg.

On to `O=C1NC(=O)C(Cc2cccc(C(F)(F)F)c2)N1` (centres undefined), for which the ED50 in the data set on Mus musculus [4] was 65 mg/kg; with Mus musculus [5], 70 mg/kg; with Rattus norvegicus [1], 23 mg/kg; in the data set on Mus musculus [8], 17.5 mg/kg; with Rattus norvegicus [2], about 100 mg/kg; in the data set with Mus musculus [9], 160 mg/kg. Also, the LD50 came out at 350 mg/kg in data set [3] and 410 mg/kg in data set [7]. Besides, the Duration of action in the data set with Rattus norvegicus [6] was determined as 4 h.

For `CN1C(=O)NC(Cc2cccc(Br)c2)C1=O` (centres undefined), the LD50 in [3] came to 500 mg/kg. Further, the ED50 was 30 mg/kg with Rattus norvegicus [1] and about 100 mg/kg in the data set on Rattus norvegicus [2] (ip).

`O=C1NC(=O)C(Cc2cccc(Cl)c2)N1` (centres undefined): the ED50 in the data set with Rattus norvegicus [1] is over 50 mg/kg; in the data set with Rattus norvegicus [2] (ip), about 150 mg/kg.

`COc1ccc(CC2(C)NC(=O)NC2=O)c(OC)c1` (centres undefined): the LD50 in data set [3] is over 600 mg/kg. Moreover, the ED50 in the data set on Rattus norvegicus [1] is over 50 mg/kg.

Regarding `O=C1NC(=O)C(c2ccccc2)(c2cccc(C(F)(F)F)c2)N1` (centres undefined), the LD50 in [3] was over 100 mg/kg. The ED50 with Rattus norvegicus [1] is over 50 mg/kg; with Rattus norvegicus [2] (ip), over 200 mg/kg.

`O=C1NC(=O)C(c2ccccc2)(c2ccccc2)N1` [PHENYTOIN]: the ED50 stood at 135 mg/kg in the data set on Mus musculus [10]; 50 mg/kg with Mus musculus [11]; 8.5 mg/kg with Mus musculus [5]; 9.6 mg/kg in the data set on Rattus norvegicus [1]; 82 mg/kg in the data set with Mus musculus [9]. The LD50 was 100 mg/kg in [3], 280 mg/kg in data set [7] and over 1000 mg/kg in data set [15]. Moreover, the Tolerance entry in the data set on Mus musculus [12] was “Active”. The molecule also gave a Duration of action in the data set filed under Rattus norvegicus [13] of 4 h. Further, the ED50 result with Rattus norvegicus [14] was “inactive”.

In data set [3], `COc1ccc(CC2(C)NC(=O)NC2=O)cc1OC` (centres undefined) returned an LD50 of over 500 mg/kg. The ED50 is over 50 mg/kg in the data set on Rattus norvegicus [1] and over 200 mg/kg in the data set with Rattus norvegicus [2] (ip).

`O=C1NC(=O)/C(=C\c2cccc(C(F)(F)F)c2)N1` gave an LD50 in data set [3] of 350 mg/kg. Moreover, the ED50 was about 50 mg/kg in the data set on Rattus norvegicus [1] and over 200 mg/kg with Rattus norvegicus [2] (ip).

On to `COc1ccc(/C=C2/NC(=O)NC2=O)cc1OC`, for which the LD50 in [3] is over 500 mg/kg. Besides, the figures for the ED50 with Rattus norvegicus [1] and in the data set with Rattus norvegicus [2] (ip) were over 200 mg/kg and over 50 mg/kg, respectively.

`COc1ccc(OC)c(CC2(C)NC(=O)NC2=O)c1` (centres undefined) registered a 50% lethal dose (LD50) in data set [3] of over 800 mg/kg. For the same molecule, in the data set on Rattus norvegicus [1], the ED50 is over 50 mg/kg.

As for `CC1(Cc2cccc(C(F)(F)F)c2)NC(=O)NC1=O` (centres undefined), in the data set with Rattus norvegicus [1], the ED50 was over 50 mg/kg.

In [3], `CCOC(=O)CN1C(=O)NC(Cc2cccc(C(F)(F)F)c2)C1=O` (centres undefined) displayed an LD50 of 500 mg/kg. The ED50 is over 50 mg/kg with Rattus norvegicus [1] and over 100 mg/kg with Rattus norvegicus [2] (ip).

As to `O=C1NC(Cc2cccc(C(F)(F)F)c2)C(=O)N1CCO` (centres undefined), the ED50 is 45 mg/kg with Rattus norvegicus [1] and 100 mg/kg in the data set with Rattus norvegicus [2] (ip).

Take `O=C1NC(=O)/C(=C\c2cccc(Br)c2)N1`: the LD50 in data set [3] is over 500 mg/kg. Also, the ED50 in the data set with Rattus norvegicus [1] is over 50 mg/kg; in the data set with Rattus norvegicus [2] (ip), over 200 mg/kg.

On to `N#CCCN1C(=O)NC(Cc2cccc(C(F)(F)F)c2)C1=O` (centres undefined), for which the ED50 in the data set with Rattus norvegicus [1] is over 50 mg/kg.

On to `CCCC(CCC)C(=O)O` [VALPROIC ACID], for which the ED50 in the data set on Mus musculus [4] was 415 mg/kg; with Mus musculus [5], 260 mg/kg; in the data set on Rattus norvegicus [20], 94.8 mg/kg; with Rattus norvegicus [2] (ip), over 500 mg/kg. Further, the values for the LD50 (in data set [16]; with Rattus norvegicus [17]; in data set [19]) were 838 mg/kg, 1530 mg/kg and 1040 mg/kg, respectively. Moreover, the Duration of action in the data set filed under Rattus norvegicus [18] is about 5 h.

The values are drawn from ChEMBL document CHEMBL1121819, “Potential anticonvulsants. 1. 5-Benzylhydantoins” (J Med Chem, 1981).
